Experiments:
Mus musculus [1] = experiment: Urinary Metabolic (3-(methylthio)acetaminophen) profile in the mouse 24 h after dose of 3 mmol/kg of the compound; format: ADME, organism-based, Urine; details: in vivo
Mus musculus [2] = experiment: Urinary Metabolic (acetaminophen-3-mecapturate) profile in the mouse 24 hr after dose of 3 mmol/kg of the compound; format: ADME, organism-based, Urine; details: in vivo
Mus musculus [3] = experiment: Urinary Metabolic (3-cysteinnylacetaminophen) profile in the mouse 24 hr after dose of 3 mmol/kg of the compound; format: ADME, organism-based, Urine; details: in vivo
Mus musculus [4] = experiment: Urinary Metabolic (3-hydroxyacetaminophen) profile in the mouse 24 h after dose of 3 mmol/kg of the compound; format: ADME, organism-based, Urine; details: in vivo
Mus musculus [5] = experiment: Time course of Distribution of Radioactivity in Mice Liver after 3 mmol/kg dose of the Compound after 3 h; format: ADME, organism-based; details: in vivo
How it was run: (§1)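 Groups of 12 mice given [acetyl-14C]-labelled drug ip, 3 mmol/kg (0.45 mCi/mmol), housed individually with urine/feces separation. Four killed at each of 1, 3 and 24 h by exsanguination. Tissues (~100 mg) digested in Soluene 350; blood digested and peroxide-bleached; feces freeze-dried, rehydrated, digested and bleached. Scintillation counting; nmol equiv/mg tissue or per mL blood/urine, means ± SE (N = 4).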

Mus musculus [6] = experiment: Time course of Distribution of Radioactivity in Mice kidney after 3 mmol/kg dose of the Compound after 1 h; format: ADME, organism-based; details: in vivo; how it was run: as §1
Mus musculus [7] = experiment: Time course of Distribution of Radioactivity in Mice kidney after 3 mmol/kg dose of the Compound after 24 h; format: ADME, organism-based; details: in vivo; how it was run: as §1
Mus musculus [8] = experiment: Time course of Distribution of Radioactivity in Mice kidney after 3 mmol/kg dose of the Compound after 3 h; format: ADME, organism-based; details: in vivo; how it was run: as §1
Mus musculus [9] = experiment: Urinary Metabolic (3-methoxyacetaminophen) profile in the mouse 24 hr after dose of 3 mmol/kg of the compound; format: ADME, organism-based, Urine; details: in vivo
Mus musculus [10] = experiment: Urinary Metabolic (Acetaminophen) profile in the mouse 24 h after dose of 3 mmol/kg of the compound; format: ADME, organism-based, Urine; details: in vivo
Mus musculus [11] = experiment: Time course of Distribution of Radioactivity in Mice brain after 3 mmol/kg dose of the Compound after 1 h; format: ADME, organism-based; details: in vivo; how it was run: as §1
Mus musculus [12] = experiment: Time course of Distribution of Radioactivity in Mice brain after 3 mmol/kg dose of the Compound after 24 h; format: ADME, organism-based; details: in vivo; how it was run: as §1
Mus musculus [13] = experiment: Time course of Distribution of Radioactivity in Mice brain after 3 mmol/kg dose of the Compound after 3 h; format: ADME, organism-based; details: in vivo; how it was run: as §1
Mus musculus [14] = experiment: Time course of Distribution of Radioactivity in Mice feces after 3 mmol/kg dose of the Compound after 1 hr; format: ADME, organism-based; details: in vivo; how it was run: as §1
Mus musculus [15] = experiment: Time course of Distribution of Radioactivity in Mice feces after 3 mmol/kg dose of the Compound after 24 h; format: ADME, organism-based; details: in vivo; how it was run: as §1
Mus musculus [16] = experiment: Time course of Distribution of Radioactivity in Mice feces after 3 mmol/kg dose of the Compound after 3 h; format: ADME, organism-based; details: in vivo; how it was run: as §1
Mus musculus [17] = experiment: Time course of Distribution of Radioactivity in Mice intestine after 3 mmol/kg dose of the Compound after 24 h; format: ADME, organism-based; details: in vivo; how it was run: as §1
Mus musculus [18] = experiment: Time course of Distribution of Radioactivity in Mice intestine after 3 mmol/kg dose of the Compound after 3 h; format: ADME, organism-based; details: in vivo; how it was run: as §1
Mus musculus [19] = experiment: Time course of Distribution of Radioactivity in Mice intestine after 3 mmol/kg dose of the Compound after 1 h; format: ADME, organism-based; details: in vivo; how it was run: as §1
Mus musculus [20] = experiment: Time course of Distribution of Radioactivity in Mice lungs/heart after 3 mmol/kg dose of the Compound after 1 h; format: ADME, organism-based, Lung; details: in vivo; how it was run: as §1
Mus musculus [21] = experiment: Time course of Distribution of Radioactivity in Mice lungs/heart after 3 mmol/kg dose of the Compound after 24 h; format: ADME, organism-based, Lung; details: in vivo; how it was run: as §1
Mus musculus [22] = experiment: Time course of Distribution of Radioactivity in Mice lungs/heart after 3 mmol/kg dose of the Compound after 3 h; format: ADME, organism-based, Lung; details: in vivo; how it was run: as §1
Mus musculus [23] = experiment: Time course of Distribution of Radioactivity in Mice spleen after 3 mmol/kg dose of the Compound after 1 h; format: ADME, organism-based; details: in vivo; how it was run: as §1
Mus musculus [24] = experiment: Time course of Distribution of Radioactivity in Mice spleen after 3 mmol/kg dose of the Compound after 24 h; format: ADME, organism-based; details: in vivo; how it was run: as §1
Mus musculus [25] = experiment: Time course of Distribution of Radioactivity in Mice spleen after 3 mmol/kg dose of the Compound after 3 h; format: ADME, organism-based; details: in vivo; how it was run: as §1
Mus musculus [26] = experiment: Time course of Distribution of Radioactivity in Mice stomach after 3 mmol/kg dose of the Compound after 1 h; format: ADME, organism-based; details: in vivo; how it was run: as §1
Mus musculus [27] = experiment: Time course of Distribution of Radioactivity in Mice stomach after 3 mmol/kg dose of the Compound after 24 h; format: ADME, organism-based; details: in vivo; how it was run: as §1
Mus musculus [28] = experiment: Time course of Distribution of Radioactivity in Mice Liver after 3 mmol/kg dose of the Compound after 1 h; format: ADME, organism-based; details: in vivo; how it was run: as §1
Mus musculus [29] = experiment: Time course of Distribution of Radioactivity in Mice Urine after 3 mmol/kg dose of the Compound after 1 h; format: ADME, organism-based; details: in vivo; how it was run: as §1
Mus musculus [30] = experiment: Time course of Distribution of Radioactivity in Mice Urine after 3 mmol/kg dose of the Compound after 24 h; format: ADME, organism-based; details: in vivo; how it was run: as §1
Mus musculus [31] = experiment: Time course of Distribution of Radioactivity in Mice Urine after 3 mmol/kg dose of the Compound after 3 h; format: ADME, organism-based; details: in vivo; how it was run: as §1
Mus musculus [32] = experiment: Time course of Distribution of Radioactivity in Mice blood after 3 mmol/kg dose of the Compound after 1 h; format: ADME, organism-based; details: in vivo; how it was run: as §1
Mus musculus [33] = experiment: Time course of Distribution of Radioactivity in Mice blood after 3 mmol/kg dose of the Compound after 24 h; format: ADME, organism-based; details: in vivo; how it was run: as §1
Mus musculus [34] = species: Mus musculus; experiment: Analgesic activity determined in mice using the Bradykinin-induced Writhing test; format: functional
How it was run: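 Male CD1 mice (15–20 g), test drug given orally 15 min before bradykinin ip (4 μg in 0.2 mL sterile water), then a second bradykinin injection (0.2 μg/0.1 mL) 15 min later. Writhing was scored over the next 10 min, with control groups of 10 mice. ED50 was derived by log-probit analysis from at least five doses, with 95% limits.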

Mus musculus [35] = experiment: (§2) Hepatotoxicity in Swiss-Webster Mice Caused by compound at 400 mg/kg (i.p.) dose; format: functional; details: route intraperitoneal
How it was run: (§3)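 Male Swiss-Webster mice (20 g), groups of 10, were given a single ip dose of drug in saline with no pretreatment. Survivors were decapitated at 24 h and counted. Plasma ALT was measured, and liver sections (formalin-fixed, paraffin, H&E) were scored for necrosis severity in survivors. Values are means ± SE.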

Mus musculus [36] = experiment: (§4) Hepatotoxicity in Swiss-Webster Mice Caused by compound at 750 mg/kg (i.p.) dose; format: functional; details: route intraperitoneal; how it was run: as §3
Mus musculus [37] = experiment: Hepatotoxicity in Swiss-Webster Mice Caused by compound at 400 mg/kg (i.p.) dose; 8/10; format: functional; details: route intraperitoneal; how it was run: as §3
Mus musculus [38] = experiment: as §2; format: functional, organism-based; set-up: dose 400 mg/kg; how it was run: as §3
Mus musculus [39] = experiment: as §4; format: functional, organism-based; set-up: dose 750 mg/kg; how it was run: as §3
Mus musculus [40] = experiment: Hepatotoxicity in Swiss-Webster Mice Caused by compound at 750 mg/kg (i.p.) dose; 4/10; format: functional; details: route intraperitoneal; how it was run: as §3
Mus musculus [41] = experiment: Time course of Distribution of Radioactivity in Mice blood after 3 mmol/kg dose of the Compound after 3 h; format: ADME, organism-based; details: in vivo; how it was run: as §1
Mus musculus [42] = experiment: Time course of Distribution of Radioactivity in Mice stomach after 3 mmol/kg dose of the Compound after 3 h; format: ADME, organism-based; details: in vivo; how it was run: as §1
Mus musculus [43] = experiment: Time course of Distribution of Radioactivity in Mice Liver after 3 mmol/kg dose of the Compound after 24 h; format: ADME, organism-based; details: in vivo; how it was run: as §1

CC(=O)Nc1ccc(O)cc1 [ACETAMINOPHEN]
Administered dose (Mus musculus [1]): 2.3% | Administered dose (Mus musculus [2]): 2% | Administered dose (Mus musculus [3]): 18.5% | Administered dose (Mus musculus [4]): 0.4% | Radioactivity (Mus musculus [5]): 0.73 nM equiv (mg of tissue)-1 | Radioactivity (Mus musculus [6]): 2.45 nM equiv (mg of tissue)-1 | Radioactivity (Mus musculus [7]): 0.21 nM equiv (mg of tissue)-1 | Radioactivity (Mus musculus [8]): 1.19 nM equiv (mg of tissue)-1 | Administered dose (Mus musculus [9]): 1.1% | Administered dose (Mus musculus [10]): 68.8% | Radioactivity (Mus musculus [11]): 1.22 nM equiv (mg of tissue)-1 | Radioactivity (Mus musculus [12]): 0.05 nM equiv (mg of tissue)-1 | Radioactivity (Mus musculus [13]): 0.24 nM equiv (mg of tissue)-1 | Radioactivity (Mus musculus [14]): 0.09 nM equiv mg-1 | Radioactivity (Mus musculus [15]): 15.3 nM equiv mg-1 | Radioactivity (Mus musculus [16]): 1.52 nM equiv mg-1 | Radioactivity (Mus musculus [17]): 0.92 nM equiv (mg of tissue)-1 | Radioactivity (Mus musculus [18]): 1.08 nM equiv (mg of tissue)-1 | Radioactivity (Mus musculus [19]): 2.19 nM equiv (mg of tissue)-1 | Radioactivity (Mus musculus [20]): 1.13 nM equiv (mg of tissue)-1 | Radioactivity (Mus musculus [21]): 0.11 nM equiv (mg of tissue)-1 | Radioactivity (Mus musculus [22]): 0.2 nM equiv (mg of tissue)-1 | Radioactivity (Mus musculus [23]): 1.55 nM equiv (mg of tissue)-1 | Radioactivity (Mus musculus [24]): 0.04 nM equiv (mg of tissue)-1 | Radioactivity (Mus musculus [25]): 0.29 nM equiv (mg of tissue)-1 | Radioactivity (Mus musculus [26]): 1.13 nM equiv (mg of tissue)-1 | Radioactivity (Mus musculus [27]): 0.15 nM equiv (mg of tissue)-1 | Radioactivity (Mus musculus [28]): 2.89 nM equiv (mg of tissue)-1 | Radioactivity (Mus musculus [29]): 12.4 nM equiv (ml of urine)-1 | Radioactivity (Mus musculus [30]): 6005 nM equiv (ml of urine)-1 | Radioactivity (Mus musculus [31]): 3880 nM equiv (ml of urine)-1 | Radioactivity (Mus musculus [32]): 1605 nM equiv (ml of blood)-1 | Radioactivity (Mus musculus [33]): 19.2 nM equiv (ml of blood)-1 | ED50 (Mus musculus [34]): 84.3 mg/kg | Hepatic necrosis in survivors (Mus musculus [35]): 1.13 | Hepatic necrosis in survivors (Mus musculus [36]): 3.25 | Survivors at 24 h (Mus musculus [37]): 8 | Plasma ALT at 24 h (Mus musculus [38]): 1550 mU ml-1 | Plasma ALT at 24 h (Mus musculus [39]): 4030 mU ml-1 | Survivors at 24 h (Mus musculus [40]): 4 | Radioactivity (Mus musculus [41]): 544 nM equiv (ml of blood)-1 | Radioactivity (Mus musculus [42]): 0.71 nM equiv (mg of tissue)-1 | Radioactivity (Mus musculus [43]): 0.58 nM equiv (mg of tissue)-1

From ChEMBL document CHEMBL1123436, “Comparative toxicities and analgesic activities of three monomethylated analogues of acetaminophen” (J Med Chem, 1986)
